The text below walks through data of ChEMBL document CHEMBL4680100, “Revisiting the SAR of the Antischistosomal Aryl Hydantoin (Ro 13-3978)” (J Med Chem, 2016).

≈ marks a conversion by molar mass, not a printed value.

Data set [1] can be described thus: Octanol/water partition coefficient, logD of the compound at pH 7.4 by HPLC analysis.
For data set [2], the target named is Albumin (Homo sapiens, UniProt P02768). Description: Protein binding in immobilized human serum albumin by HPLC analysis. The data set is classed as ADME. The settings on record: isolated protein. An outline of the steps:
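Binding estimated from gradient HPLC retention on a human albumin column, correlated against standard compounds of known protein binding.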

Data set [3] can be described thus: Kinetic solubility of the compound in 0.01 M HCl at pH 2 by nephelometry. Format: physicochemical. The following applies: read-out: Kinetic_solubility.
The nature of data set [4]: Kinetic solubility of compound at pH 6.5 phosphate buffer by nephelometry. Format: physicochemical. The settings on record: read-out: Kinetic_solubility.
Data set [5] in a line: Intrinsic clearance in human liver microsome in presence of NADPH-regenerating system incubated over 60 mins by LC-MS analysis. The following applies: microsomes, 1 h. Background: Liver microsomes are a subcellular fraction often used to study metabolism.
The nature of data set [6]: Intrinsic clearance in mouse liver microsome in presence of NADPH-regenerating system incubated over 60 mins by LC-MS analysis. The following applies: microsomes, 1 h.
The test system of data set [7] is Schistosoma mansoni. Description: Antischistosomal activity against Schistosoma mansoni infected in NMRI mouse assessed as reduction in total worm burden at 100 mg/kg, po administered as single dose starting on day 49 post-infection and measured at 28 days post treatment relative to control. Format: functional. Also noted: scale not given: the % may be the effect or the level left. The following applies: time 28 day. In outline: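 S. mansoni-infected NMRI mice treated on day 49 post-infection with a single oral dose, dissolved or suspended in 7% v/v Tween 80, 3% v/v ethanol (10 mL/kg), five mice per group. Sacrificed and dissected 28 d post-treatment; worms counted to give total worm burden reduction versus untreated controls. Kruskal–Wallis test on medians, treatment versus control.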

For data set [8], the system named is L6. Put plainly: Cytotoxicity against rat L6 cells assessed as reduction in cell viability at up to 30 uM. Format: cell-based.
In data set [9] the target is T1, Androgen receptor (Homo sapiens, UniProt P10275).
T1 sequence (P10275 whole entry): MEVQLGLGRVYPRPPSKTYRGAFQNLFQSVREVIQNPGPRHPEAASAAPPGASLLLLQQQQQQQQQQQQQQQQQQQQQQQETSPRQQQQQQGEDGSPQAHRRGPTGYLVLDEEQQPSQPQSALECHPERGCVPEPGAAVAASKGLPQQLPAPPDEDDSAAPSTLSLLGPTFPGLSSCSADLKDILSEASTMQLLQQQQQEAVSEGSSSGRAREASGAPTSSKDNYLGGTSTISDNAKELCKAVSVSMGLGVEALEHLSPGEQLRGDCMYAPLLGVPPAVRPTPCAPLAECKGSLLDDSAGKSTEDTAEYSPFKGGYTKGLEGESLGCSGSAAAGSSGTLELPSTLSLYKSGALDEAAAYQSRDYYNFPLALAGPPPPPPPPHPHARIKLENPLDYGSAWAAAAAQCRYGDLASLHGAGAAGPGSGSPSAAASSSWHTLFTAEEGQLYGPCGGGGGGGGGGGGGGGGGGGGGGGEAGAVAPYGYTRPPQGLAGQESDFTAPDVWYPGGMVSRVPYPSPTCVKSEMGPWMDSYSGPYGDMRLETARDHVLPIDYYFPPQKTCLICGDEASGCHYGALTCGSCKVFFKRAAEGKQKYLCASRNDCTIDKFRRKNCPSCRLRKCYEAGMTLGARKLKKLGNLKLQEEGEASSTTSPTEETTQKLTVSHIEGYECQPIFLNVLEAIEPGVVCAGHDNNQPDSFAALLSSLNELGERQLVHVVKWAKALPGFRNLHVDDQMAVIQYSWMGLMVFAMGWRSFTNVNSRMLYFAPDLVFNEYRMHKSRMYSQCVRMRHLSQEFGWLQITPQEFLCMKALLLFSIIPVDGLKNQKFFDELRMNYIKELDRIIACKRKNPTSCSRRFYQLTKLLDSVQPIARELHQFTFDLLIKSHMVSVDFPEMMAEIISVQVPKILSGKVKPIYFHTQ
The following applies: lapc4.

The subject of data set [10] is Schistosoma mansoni. Put plainly: Antischistosomal activity against Schistosoma mansoni infected in mouse assessed as effective dose causing reduction in worm burden. The data set is classed as functional.
A short description of data set [11]: Cmax in male Swiss mouse at 100 mg/kg, po administered via gavage measured upto 48 hrs postdose by LC-MS analysis. Also noted: route oral, dose 100 mg/kg, time <=48. Format: ADME, organism-based. The following applies: in vivo. An outline of the steps: (§1)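 Nonfasted male Swiss outbred mice (25–33 g, 7 per compound, fed ad libitum) were gavaged once at 10 mL/kg. Vehicle was 7% v/v Tween 80, 3% v/v ethanol in water, dosed within 1 h of preparation. Blood was drawn 0.25–48 h postdose (n = 2 per time point) into heparin with stabilizer, and plasma was quantified by LCMS. Noncompartmental analysis.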

Data set [12] in a line: AUC (0 to last) in male Swiss mouse at 100 mg/kg, po administered via gavage measured upto 48 hrs postdose by LC-MS analysis. Format: ADME, organism-based. Also noted: route oral, dose 100 mg/kg, time <=48. The following applies: in vivo.
Data set [13] deals with Schistosoma mansoni. Description: Antischistosomal activity against adult Schistosoma mansoni cercariae infected in mouse assessed as effective dose causing reduction in worm burden. Format: functional.
The test system of data set [14] is Schistosoma mansoni. Put plainly: Antischistosomal activity against juvenile Schistosoma mansoni cercariae infected in mouse assessed as effective dose causing reduction in worm burden. The data set is classed as functional.
Data set [15] addresses T1, Androgen receptor.
Data set [16] can be described thus: Tmax in male Swiss mouse at 100 mg/kg, po administered via gavage measured upto 48 hrs postdose by LC-MS analysis. Format: ADME, organism-based. The settings on record: in vivo. An outline of the steps: as §1

Sequence of Albumin (P02768 whole entry): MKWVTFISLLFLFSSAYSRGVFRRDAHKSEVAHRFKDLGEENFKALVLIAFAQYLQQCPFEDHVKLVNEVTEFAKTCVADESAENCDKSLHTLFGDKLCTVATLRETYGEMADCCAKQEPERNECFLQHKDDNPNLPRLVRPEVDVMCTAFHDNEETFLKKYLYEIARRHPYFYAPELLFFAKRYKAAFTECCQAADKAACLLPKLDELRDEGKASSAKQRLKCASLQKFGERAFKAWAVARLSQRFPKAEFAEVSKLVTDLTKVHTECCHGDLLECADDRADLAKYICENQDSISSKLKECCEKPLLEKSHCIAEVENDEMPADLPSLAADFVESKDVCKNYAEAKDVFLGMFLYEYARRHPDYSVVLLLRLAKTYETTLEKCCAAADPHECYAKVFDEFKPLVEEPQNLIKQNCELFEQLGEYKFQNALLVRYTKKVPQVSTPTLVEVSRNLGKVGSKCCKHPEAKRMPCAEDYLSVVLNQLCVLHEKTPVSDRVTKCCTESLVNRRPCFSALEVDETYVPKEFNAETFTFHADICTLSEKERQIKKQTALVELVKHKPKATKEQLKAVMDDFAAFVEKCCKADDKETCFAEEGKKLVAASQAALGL

On to `CC1(C)C(=O)N(c2ccc(F)c(C(F)(F)F)c2)C(=O)N1CC(N)=O`, for which, in data set [1], the logD (as a rule, the decadic logarithm of the distribution of all forms, ionised or not, between an organic phase and buffer at a given pH) worked out at 2.2. In addition, the PPB in data set [2] is 20.3%. Moreover, the solubility kinetic in data set [3] and in data set [4] was 50 µg/mL (≈ 144 µM) throughout. Moreover, the CLH in data set [5] and in data set [6] was less than 7 µL/min/mg throughout. Further, the Activity in data set [7] is 25%; in data set [8], “Non-Toxic”. For the same compound, the IC50 (usually the midpoint of a concentration-inhibition curve) in data set [9] is reported as “Not Active”.

For the compound `COC(=O)C(C)(C)NC(=O)Nc1ccc(F)c(C(F)(F)F)c1`, the ED50 (usually the midpoint of the dose-response relation) in data set [10] turned out to be 62 mg/kg.

As to `CC1(C)NC(=O)N(c2ccc(F)c(C(F)(F)F)c2)C1=O`, the logD in [1] stood at 2.7. Besides, the PPB in [2] was 52.1%. Besides, the solubility kinetic in data set [3] and in data set [4] was greater than 100 µg/mL each time. Further, the CLH is 8 µL/min/mg in data set [5] and less than 7 µL/min/mg in data set [6]. In addition, the Activity in [7] is given as 95%; in data set [8], “Non-Toxic”. Besides, in [11], the Cmax (usually the peak of the concentration-time curve) stood at 124 µM. In data set [12], the AUClast came to 2740 µM·h. The ED50 in data set [13] stood at 15 mg/kg; in data set [14] it was 140 mg/kg. This compound displayed an IC50 in data set [15] of 4.4 µM.

In data set [1], `O=C1NC2(CCCC2)C(=O)N1c1ccc(F)c(C(F)(F)F)c1` gave a logD of 3.2. This compound also registered a PPB in data set [2] of 70.4%. Further, the solubility kinetic in [3] and in data set [4] was 50 µg/mL (≈ 158 µM) in each case. Further, the figures for the CLH in [5] and in data set [6] were 33 µL/min/mg and 93 µL/min/mg, respectively. For the same compound, the Activity in data set [7] is given as 61%; in data set [8] it was “Non-Toxic”. This compound gave a Cmax in data set [11] of 15 µM. Also, in data set [16], the Tmax (in general, the time at which the peak concentration occurs) is 1 h. This compound also gave an AUClast in data set [12] of 106 µM·h. In addition, in data set [15], it took 0.99 µM to reach half-maximal inhibition (IC50).
